Activity calls are given as the source filed them.
Assays:
[1] = test system: Cystic fibrosis transmembrane conductance regulator (Homo sapiens), P13569 [G551D]; assay: Potentiation of human CFTR G551D mutant expressed in rat FRT cells coexpressing HS-YFP assessed as increase in iodide influx at 20 uM pre-incubated for 15 to 30 mins in presence of forskolin by fluorescent method relative to forskolin alone; assay type: cell-based; conditions: time min 15-30
Method in brief: (§1)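 HS-YFP iodide influx assay in FRT cells (F508del cells rescued 24 h at 32 °C; G551D cells not); 25 min with forskolin plus compound at fixed concentrations, then I⁻ injection (final 100 mM); quenching rate from linear fit of final 10 s of a 14 s reading; three concentrations tested on G551D cells; n = 9.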

[2] = test system: Cystic fibrosis transmembrane conductance regulator (Homo sapiens), P13569 [F508del]; assay: Potentiation of human CFTR F508 deletion mutant expressed in rat FRT cells coexpressing HS-YFP assessed as increase in iodide influx at 1 uM pre-incubated for 15 to 30 mins in presence of forskolin by fluorescent method relative to forskolin alone; assay type: cell-based; conditions: filed as activator, time min 15-30; method in brief: as §1
[3] = test system: Cystic fibrosis transmembrane conductance regulator (Homo sapiens), P13569 [G551D]; assay: Potentiation of human CFTR G551D mutant expressed in rat FRT cells coexpressing HS-YFP assessed as increase in iodide influx at 5 uM pre-incubated for 15 to 30 mins in presence of forskolin by fluorescent method relative to forskolin alone; assay type: cell-based; conditions: filed as activator, time min 15-30; method in brief: as §1
[4] = test system: Cystic fibrosis transmembrane conductance regulator (Homo sapiens), P13569 [F508del]; assay: Potentiation of human CFTR F508 deletion mutant expressed in CFBE41o cells coexpressing HS-YFP assessed as increase in CFTR-dependent iodide influx at 0.256 to 10 uM pre-incubated for 15 to 30 mins in presence of forskolin by fluorescent method relative to forskolin alone; conditions: filed as activator, dose microM 0.256-10, time min 15-30
[5] = test system: Cystic fibrosis transmembrane conductance regulator (Homo sapiens), P13569 [G551D]; assay: Potentiation of human CFTR G551D mutant expressed in rat FRT cells coexpressing HS-YFP assessed as increase in iodide influx at 1.56 to 50 uM pre-incubated for 15 to 30 mins in presence of forskolin by fluorescent method relative to forskolin alone; assay type: cell-based; conditions: filed as activator, dose microM 1.56-50, time min 15-30
Method in brief: (§2)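 Cells plated 50,000/well, assayed next day; F508del FRT cells first held 24 h at 32 °C to rescue trafficking. Washed in PBS, incubated 25 min with forskolin (20 μM) plus compound, then I⁻ solution injected (final 100 mM). YFP fluorescence (ex 500, em 535 nm) read for 14 s; initial slope from linear fit of final 10 s; dose–response, n = 9.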

[6] = test system: Cystic fibrosis transmembrane conductance regulator (Homo sapiens), P13569 [F508del]; assay: Potentiation of human CFTR F508 deletion mutant expressed in rat FRT cells coexpressing HS-YFP assessed as increase in iodide influx at 5 uM pre-incubated for 15 to 30 mins in presence of forskolin by fluorescent method relative to forskolin alone; assay type: cell-based; conditions: filed as activator, time min 15-30; method in brief: as §2
[7] = test system: Cystic fibrosis transmembrane conductance regulator (Homo sapiens), P13569 [F508del]; assay: Potentiation of human CFTR F508 deletion mutant expressed in rat FRT cells coexpressing HS-YFP assessed as increase in iodide influx at […] to 10 uM pre-incubated for 15 to 30 mins in presence of forskolin by fluorescent method relative to forskolin alone; assay type: cell-based; conditions: filed as activator, dose microM 0.256-10, time min 15-30; method in brief: as §2
[8] = target: T1, Cystic fibrosis transmembrane conductance regulator (Homo sapiens, UniProt P13569); assay: Potentiation of CFTR in primary human bronchial epithelial cells assessed as stimulation of CFTR-mediated chloride current at 0.5 to 5 uM in presence of CPT-cAMP and CFTR inhibitor-172 by short-circuit current method; conditions: dose microM 0.5-5
Method in brief: (§3)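 Non-CF primary HBE cells on porous inserts, differentiated at air–liquid interface 2–3 weeks; Ussing chamber short-circuit current. Amiloride added to block ENaC; cells stimulated with submaximal CPT-cAMP, then increasing potentiator concentrations or potentiator then CPT-cAMP 5 μM and 100 μM; total CFTR current defined by CFTR inhibitor-172; n = 9 (three experiments × three replicates).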
Target sequence in this assay (P13569 whole entry, looked up): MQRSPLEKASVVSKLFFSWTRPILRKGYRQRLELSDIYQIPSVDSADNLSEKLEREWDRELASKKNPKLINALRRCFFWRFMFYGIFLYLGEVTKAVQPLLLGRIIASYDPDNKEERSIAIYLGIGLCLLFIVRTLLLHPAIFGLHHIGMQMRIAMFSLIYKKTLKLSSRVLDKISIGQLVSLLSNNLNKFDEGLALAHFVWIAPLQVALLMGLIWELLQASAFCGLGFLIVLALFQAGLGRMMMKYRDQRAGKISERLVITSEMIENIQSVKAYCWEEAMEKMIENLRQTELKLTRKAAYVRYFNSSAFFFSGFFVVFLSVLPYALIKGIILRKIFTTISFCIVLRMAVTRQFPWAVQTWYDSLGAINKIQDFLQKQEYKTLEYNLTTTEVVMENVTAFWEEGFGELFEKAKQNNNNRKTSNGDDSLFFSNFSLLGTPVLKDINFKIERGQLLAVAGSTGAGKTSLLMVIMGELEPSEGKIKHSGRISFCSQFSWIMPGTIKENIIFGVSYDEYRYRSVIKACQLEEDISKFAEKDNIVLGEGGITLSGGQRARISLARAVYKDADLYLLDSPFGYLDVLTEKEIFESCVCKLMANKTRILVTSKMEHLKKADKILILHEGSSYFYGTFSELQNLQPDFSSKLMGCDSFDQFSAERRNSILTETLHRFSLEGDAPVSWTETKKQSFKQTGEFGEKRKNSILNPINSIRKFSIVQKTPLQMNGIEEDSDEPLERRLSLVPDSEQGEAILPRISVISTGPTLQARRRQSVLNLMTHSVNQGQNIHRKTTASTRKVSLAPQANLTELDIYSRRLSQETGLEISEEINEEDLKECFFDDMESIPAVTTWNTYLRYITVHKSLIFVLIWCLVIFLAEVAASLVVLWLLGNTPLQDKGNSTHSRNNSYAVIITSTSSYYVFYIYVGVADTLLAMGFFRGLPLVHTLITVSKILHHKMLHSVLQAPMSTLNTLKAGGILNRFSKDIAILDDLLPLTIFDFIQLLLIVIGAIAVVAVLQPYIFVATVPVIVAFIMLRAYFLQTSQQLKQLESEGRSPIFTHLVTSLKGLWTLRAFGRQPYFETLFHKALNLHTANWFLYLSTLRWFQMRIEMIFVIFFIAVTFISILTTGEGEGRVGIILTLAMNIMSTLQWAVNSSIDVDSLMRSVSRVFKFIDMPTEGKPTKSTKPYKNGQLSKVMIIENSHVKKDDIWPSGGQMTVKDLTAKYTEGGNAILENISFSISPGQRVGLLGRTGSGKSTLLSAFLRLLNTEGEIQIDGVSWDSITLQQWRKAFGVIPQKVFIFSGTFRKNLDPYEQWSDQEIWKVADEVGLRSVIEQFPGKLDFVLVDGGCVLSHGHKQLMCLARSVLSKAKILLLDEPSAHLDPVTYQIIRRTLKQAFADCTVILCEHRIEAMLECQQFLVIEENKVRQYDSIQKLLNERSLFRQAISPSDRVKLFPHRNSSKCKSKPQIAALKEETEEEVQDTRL

[9] = target: T1, Cystic fibrosis transmembrane conductance regulator; assay: Potentiation of CFTR in primary human bronchial epithelial cells assessed as stimulation of CFTR-mediated chloride current at 30 to […] uM in presence of CPT-cAMP by short-circuit current method; conditions: filed as activator, dose microM 30-50; method in brief: as §3
Target sequence in this assay (P13569 whole entry, looked up): as above

[10] = test system: Cystic fibrosis transmembrane conductance regulator (Homo sapiens), P13569 [F508del]; assay: Potentiation of human CFTR F508 deletion mutant expressed in rat FRT cells coexpressing HS-YFP assessed as increase in iodide influx pre-incubated for 15 to 30 mins in presence of forskolin by fluorescent method relative to forskolin alone; assay type: cell-based; conditions: time min 15-30
Method in brief: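 Primary HTS: F508del-CFTR/HS-YFP FRT cells, rescued 24 h at 32 °C, were treated acutely (15–30 min) with single compound at 5 μM plus forskolin 10 μM, screened in duplicate. The HS-YFP quenching rate from iodide influx was expressed relative to forskolin-alone wells. Forskolin plus VX-770 1 μM served as positive control. The average of two rounds was scored, with hit threshold >185%.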

[11] = target: T1, Cystic fibrosis transmembrane conductance regulator; assay: Potentiation of human CFTR F508 deletion mutant expressed in rat FRT cells coexpressing HS-YFP assessed as increase in iodide influx pre-incubated for 15 to 30 mins in presence of forskolin by fluorescent method; assay type: cell-based
Target sequence in this assay (P13569 as listed by the source): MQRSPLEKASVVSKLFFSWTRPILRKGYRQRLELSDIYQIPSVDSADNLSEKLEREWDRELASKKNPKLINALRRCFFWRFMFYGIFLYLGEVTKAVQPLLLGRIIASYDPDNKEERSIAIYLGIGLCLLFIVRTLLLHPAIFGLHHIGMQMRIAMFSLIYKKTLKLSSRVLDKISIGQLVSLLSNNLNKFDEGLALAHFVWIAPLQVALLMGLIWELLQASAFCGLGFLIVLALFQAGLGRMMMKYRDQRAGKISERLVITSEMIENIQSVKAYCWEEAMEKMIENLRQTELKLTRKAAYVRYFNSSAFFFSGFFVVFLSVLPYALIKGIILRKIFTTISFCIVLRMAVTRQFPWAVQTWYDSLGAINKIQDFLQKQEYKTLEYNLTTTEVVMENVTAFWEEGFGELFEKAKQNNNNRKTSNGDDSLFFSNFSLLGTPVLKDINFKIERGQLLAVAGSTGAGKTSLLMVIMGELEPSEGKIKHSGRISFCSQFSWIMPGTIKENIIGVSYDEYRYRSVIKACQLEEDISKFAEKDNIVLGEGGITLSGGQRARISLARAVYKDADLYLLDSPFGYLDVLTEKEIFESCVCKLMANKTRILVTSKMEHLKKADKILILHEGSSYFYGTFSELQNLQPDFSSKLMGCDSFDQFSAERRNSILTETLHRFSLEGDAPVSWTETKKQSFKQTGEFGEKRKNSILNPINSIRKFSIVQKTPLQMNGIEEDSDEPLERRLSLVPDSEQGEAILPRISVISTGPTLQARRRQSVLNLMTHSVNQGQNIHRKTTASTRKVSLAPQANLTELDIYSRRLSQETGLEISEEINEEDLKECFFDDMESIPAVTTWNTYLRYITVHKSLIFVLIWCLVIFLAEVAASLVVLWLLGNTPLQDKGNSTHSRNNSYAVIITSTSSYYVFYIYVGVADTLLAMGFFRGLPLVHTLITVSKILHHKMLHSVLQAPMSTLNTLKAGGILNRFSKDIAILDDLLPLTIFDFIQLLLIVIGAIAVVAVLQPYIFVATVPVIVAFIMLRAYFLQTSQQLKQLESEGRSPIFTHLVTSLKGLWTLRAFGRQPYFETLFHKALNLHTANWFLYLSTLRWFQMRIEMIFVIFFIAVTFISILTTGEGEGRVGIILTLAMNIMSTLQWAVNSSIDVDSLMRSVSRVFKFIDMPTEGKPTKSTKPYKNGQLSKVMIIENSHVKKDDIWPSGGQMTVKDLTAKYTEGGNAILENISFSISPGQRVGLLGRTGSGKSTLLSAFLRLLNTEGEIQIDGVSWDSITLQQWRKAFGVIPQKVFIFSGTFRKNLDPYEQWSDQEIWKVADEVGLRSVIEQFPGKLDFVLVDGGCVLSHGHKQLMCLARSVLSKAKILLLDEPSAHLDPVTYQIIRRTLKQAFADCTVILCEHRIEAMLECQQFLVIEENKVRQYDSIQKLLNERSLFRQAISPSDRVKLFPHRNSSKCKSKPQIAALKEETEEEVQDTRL

[12] = test system: Cystic fibrosis transmembrane conductance regulator (Homo sapiens), P13569 [F508del]; assay: Effect on processing/trafficking of CFTR F508 deletion mutant in primary HBE cells from F508del/F508del CF patient at 0.5 uM incubated for 24 hrs in presence of CFTR corrector ARN23765 by TEER/PD assay; assay type: cell-based
Method in brief: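 Differentiated F508del/F508del primary bronchial epithelia grown at air–liquid interface 2–3 weeks; treated 24 h at 37 °C, 5% CO2 in culture medium with vehicle, corrector ARN23765 (10 nM) alone, or ARN23765 plus test compound (0.5 μM); TEER and PD measured, equivalent short-circuit current calculated; n = 9 (three experiments × three biological replicates).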

[13] = target: T1, Cystic fibrosis transmembrane conductance regulator; assay: Potentiation of CFTR in primary human bronchial epithelial cells assessed as stimulation of CFTR-mediated chloride current at 100 uM in presence of CPT-cAMP by short-circuit current method; conditions: dose 1.0 µM, in the assay text read “at 1 uM” for “at 100 uM”; method in brief: as §3
Target sequence in this assay (P13569 whole entry, looked up): as the sequence (P13569 whole entry, looked up) above

Sequence of Cystic fibrosis transmembrane conductance regulator (Homo sapiens), P13569 [F508del] (P13569 as listed by the source): as the sequence (P13569 as listed by the source) above
Sequence of Cystic fibrosis transmembrane conductance regulator (Homo sapiens), P13569 [G551D] (P13569 whole entry G551D): as the sequence (P13569 whole entry, looked up) above, with G551D counted along it

In the case of `COc1cc(F)c2[nH]c3c(c2c1)CN(C(=O)c1cc(C(F)(F)F)[nH]n1)CC3`, the Activity ([1]; filed as activator) is reported as “Active”.

In the case of `CC(C)(C)c1cc(C(C)(C)C)c(NC(=O)c2c[nH]c3ccccc3c2=O)cc1O`, the Activity ([1]; filed as activator) is reported as “Active”, the Activity [2] is reported as “Active” and the Activity [3] is reported as “Active”.

For `CN(C)c1ccc2cc(C(=O)N3CCc4[nH]c5ccccc5c4C3)[nH]c2c1`, the Activity [4] was “Dose-dependent effect”, the Activity [5] was “Active” and the Activity [6] was “Active”. The Activity [7] was “Active”.

For `COc1ccc2[nH]c3c(c2c1)CN(C(=O)c1cc(C(F)(F)F)[nH]n1)CC3`, the Activity [4] was “Dose-dependent effect”, the Activity [1] was “inactive” and the Activity [5] was “Active”. For the same compound, the Activity [8] was “inactive”, the Activity [9] was “Active” and the Activity [6] was “Active”. The Activity [7] was “Active”.

In the case of `Cc1ccc(F)c2[nH]c3c(c12)CN(C(=O)c1cc(C(F)(F)F)[nH]n1)CC3`, the Activity ([1]; filed as activator) is reported as “Active”.

For `O=C(c1cc(C(F)(F)F)[nH]n1)N1CCc2[nH]c3c(F)cccc3c2C1`, the Activity ([1]; filed as activator) was “Active”.

In the case of `O=C(c1cnn(-c2ccccc2)c1)N1CCc2[nH]c3ccccc3c2C1`, the Activity [4] is reported as “Dose-dependent effect”, the Activity [5] is reported as “Active” and the Activity [6] is reported as “Active”. For the same compound, the Activity [7] was “Active”.

For `Cc1ccc(F)c2[nH]c3c(c12)[C@H]1CC[C@@H](C3)N1C(=O)c1cc(C(F)(F)F)[nH]n1`, the Emax [10] was “inactive” and the EC50 [11] was “Not Active”.

With `Cc1ccc(F)c2[nH]c3c(c12)CN(C(=O)c1cc(C(F)(F)F)[nH]n1)[C@H](C)C3` the Activity ([1]; filed as activator) was “Active”, the Activity [12] was “inactive” and the fold change (FC) [13] was over 2.

From ChEMBL document CHEMBL4725414, “Identification, Structure-Activity Relationship, and Biological Characterization of 2,3,4,5-Tetrahydro-1H-pyrido[4,3-b]indoles as a Novel Class of CFTR Potentiators” (J Med Chem, 2020)
